In the library only some 1.9% were active in any assay of this set; here they are far more common.
Neddyl block = inhibitors of human cullin neddylation. actives 0.58% (n = 360,000). TR-FRET cullin neddylation, biochemical. inhibition, % at 25 µM. P61081+Q13564; in the data active means inhibition above about 36%
procasp7 counter = counter-screen for procaspase-3 activators: activators of human procaspase-7; P55210; activation, % at 8.5 µM; actives 0.093% (n = 330,000); recombinant procaspase-7, Ac-DEVD-pNA absorbance 405 nm; D23A/D198A/D206A triple mutant, cannot self-cleave; scale: DMSO 0, 5 µM enzyme 100; AID 463210;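 active means percent activation above the screen-wide mean plus 3 SD, cut at about 25% in these data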
Target sequence (P55210 whole entry D23A/D198A/D206A): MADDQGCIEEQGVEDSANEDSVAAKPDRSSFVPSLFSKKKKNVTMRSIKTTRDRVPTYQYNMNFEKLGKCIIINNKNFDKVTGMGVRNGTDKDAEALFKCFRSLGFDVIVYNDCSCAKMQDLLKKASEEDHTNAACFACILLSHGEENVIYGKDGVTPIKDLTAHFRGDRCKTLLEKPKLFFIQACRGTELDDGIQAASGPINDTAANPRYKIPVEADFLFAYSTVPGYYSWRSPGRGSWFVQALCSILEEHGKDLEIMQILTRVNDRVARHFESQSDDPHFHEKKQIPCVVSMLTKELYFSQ
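System: Uncleavable procaspase-7 mutant enzyme; Amount: 2 µM procaspase-7 mutant as dispensed; Schedule: 1 h compound preincubation, 2 h substrate cleavage, 25 °C; Measured by: 405 nm absorbance of p-nitroaniline; Evaluation: percent activation from buffer-corrected 0–120 min absorbance change; Control set: low DMSO alone, high DMSO plus 5 µM PC-7.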
HIF act = HIF pathway transcriptional activation; U2OS HRE-luciferase reporter, luminescence; normalized: DMSO 0%, desferrioxamine 100%; activation, % at 7.5 µM (by protocol); actives 0.32% (n = 300,000);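 active means mean activation of at least 10% of the iron chelator positive control signal, with at least half of replicates also reaching 10%; inconclusive means mean and replicate majority disagree about reaching 10%; inactive means mean and most replicates under 10%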
procasp3 activ = activates human procaspase-3 | recombinant procaspase-3 D3A, Ac-DEVD-pNA absorbance 405 nm | activation, % at 8.5 µM | actives 0.11% (n = 330,000) | AID 463141;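 active means activation above the mean of all tested compounds plus 3 SD, cut at about 21% in these data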
Target sequence (P42574 whole entry D9A/D28A/D175A): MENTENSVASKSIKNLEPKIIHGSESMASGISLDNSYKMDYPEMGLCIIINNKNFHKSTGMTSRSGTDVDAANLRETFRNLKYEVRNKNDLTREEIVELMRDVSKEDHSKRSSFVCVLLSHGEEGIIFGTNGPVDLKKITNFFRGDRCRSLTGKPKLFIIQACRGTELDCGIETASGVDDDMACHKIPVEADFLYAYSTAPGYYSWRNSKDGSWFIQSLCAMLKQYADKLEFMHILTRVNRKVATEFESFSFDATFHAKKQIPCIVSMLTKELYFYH
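Compound: 8.5 µM single point, 0.8% DMSO / Material: Autoprocessing-dead procaspase-3 D3A mutant enzyme / Timing: 1 h preincubation plus 2 h reaction at 25 °C / Medium: Zinc-free HEPES/NaCl buffer with 0.01% Triton X-100 at pH 7.4 / Technique: 405 nm absorbance of p-nitroaniline, reads at 0 and 120 min / Repeats: one well per compound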
FXN GAA850 act = frataxin GAA850 promoter activation; HEK293 lucGAA850 FXN promoter luciferase reporter, 24 h; percent of 10 µM SAHA response; activation, % at 6 µM; actives 0.56% (n = 360,000);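 active means activation above the average of all compounds screened plus 3 SD, cutoff fixed separately per campaign, cut at about 7.5% in these data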
Calb FLC = affects C. albicans growth with fluconazole; C. albicans CaCi-2 + fluconazole, Alamar Blue growth, 48 h; growth inhibition, % (concentration not given with the values); actives 0.57% (n = 300,000); AID 1979;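 active means growth inhibition above about 58% in most replicates, limit read from the data, passing the limit was not always enough; inconclusive means exactly half the replicates above a set limit; inactive means most replicates below a set limit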;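 further: all wells also contain fluconazole at 8 µg/ml as a sub-toxic cotreatment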
GAA30 counter = counter-screen for GAA850 frataxin promoter activators: GAA30 promoter activation. AID 588350. actives 66% (n = 1,900). HEK293 lucGAA30 FXN promoter luciferase, 24 h; DMSO = 0%, 5 µM ipriflavone = 100%. shares compounds with FXN GAA850 act. activation, % at 6 µM;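 active means mean activation above the mean of solvent-only control wells plus 3 SD, cut at about 22% in these data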;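 further: counterscreen of GAA850 promoter hits where activity marks nonselective or luminescence artifacts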
FXN GAA850 conf = confirmation of GAA850 frataxin (FXN) promoter activators | HEK293 lucGAA850 FXN promoter luciferase reporter, 24 h; 100% = activation by SAHA | activation, % at 6 µM | actives 86% (n = 1,900) | AID 588351 | shares compounds with FXN GAA850 act;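 active means mean activation above a set limit taken from the primary screen, cut at about 8% in these data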
A number is an active result; – = inactive; ? = inconclusive; · = not tested or not shown.

SMILES | Neddyl block | procasp7 counter | HIF act | procasp3 activ | FXN GAA850 act | Calb FLC | GAA30 counter | FXN GAA850 conf
O=c1cc(-c2ccccc2)[nH]c2nc3ccccc3n12 | · | – | – | – | – | – | · | ·
CC(C)(C)N1C(=O)[C@H]2[C@@H](c3ccc(Br)cc3)N3C(=O)N(c4cccc(Br)c4)C(=O)[C@@]3(Cc3ccccc3)[C@H]2C1=O | – | – | – | – | 15 | – | – | 11
O=C(NCc1ccco1)c1ccc(Cn2c(=O)c3ccccc3n(Cc3cccc(Cl)c3)c2=O)cc1 | – | – | – | – | 11 | – | – | –
O=C(/C=C/c1ccc(O)c(O)c1)c1ccccc1O | – | – | – | – | 13 | – | 75 | 35
O=C(/C=C/c1ccc(O)c(O)c1)OCCc1ccccc1 | · | – | – | – | 16 | · | 31 | 23
Clc1ccc(/C=C\c2nccc3c2[nH]c2ccccc23)cc1 | · | · | – | · | – | – | · | ·
COc1nc(N(C#N)CC(N)=O)nc(N2CCCC2)n1 | – | – | – | – | 12 | – | – | 18
Cc1ccc(/C=N\Nc2cn[nH]c(=O)c2Cl)cc1 | – | – | – | – | 11 | – | 104 | 32
Cc1ccc(-c2nnc(-c3cccc4ccccc34)o2)cc1 | · | · | · | · | – | · | · | ·
Nc1cccn2c(-c3ccc(Cl)c(Cl)c3)cnc12 | – | – | – | – | 12 | – | 111 | 43
COc1cccc2sc(Nc3nnc(-c4cccs4)o3)nc12 | · | – | – | – | 7.7 | – | 37 | 40
Cc1ccccc1S(=O)(=O)N(C)C[C@@H]1OCc2ccccc2-c2c(n(C)c3ccccc23)C(=O)N([C@H](C)CO)C[C@@H]1C | – | · | · | · | 19.6 | · | – | 10.3
Cc1nnc(SCC(=O)c2cc(C)n(-c3ccc4c(c3)OCO4)c2C)s1 | – | – | – | – | 11 | – | 66 | 26
Cc1ccc(-n2c(C)nn(CCOc3ccccc3)c2=O)cc1 | – | – | – | – | 9.3 | – | 98 | 27
CCN(CC)S(=O)(=O)c1cccc(C(=O)Nc2cc3oc4ccccc4c3cc2OC)c1 | – | – | – | – | – | – | · | ·
Cc1ccc(C(=O)N2CCN(c3ccc([N+](=O)[O-])cc3)CC2)o1 | – | – | – | – | – | – | · | ·
Fc1ccccc1/C=N/Nc1ncnc2nc[nH]c12 | – | – | – | – | 11 | – | 98 | 47
O=C(OCc1cn([C@H]2CN(C(=O)c3cccs3)[C@@H](c3ccc(Cl)cc3)C[C@@H]2O)nn1)c1ccccc1 | – | · | · | · | – | · | · | ·
COCCN1C(=O)COc2ccccc2C1C(=O)NCc1ccccc1 (stereo not drawn) | – | · | · | · | · | · | · | ·
O=[N+]([O-])/C=C\c1ccc(N2CCCC2)c(F)c1 | – | · | – | · | 8.6 | – | – | 31.2
O/N=C(/CCc1ccccc1)c1ccc2c(c1)OCCO2 | – | – | – | – | 8.0 | – | 117 | 33
CCOC(=O)CCCCCC(=O)Nc1ccc2c(c1)C(=O)N([C@H](C)CO)C[C@@H](C)[C@H](CN(C)S(=O)(=O)c1cn(C)cn1)O2 | – | – | · | – | – | · | · | ·
Cc1nc2nc(-c3ccccc3)nn2c(C)c1C | – | – | – | – | 7.6 | – | 115.2 | 40.8
CC(C)COC(=O)N(C)C[C@@H]1OCc2cnnn2CCCC(=O)N([C@H](C)CO)C[C@@H]1C | – | · | · | · | – | · | · | ·
COc1ncnc2sc(-c3ccccc3)cc12 | – | – | – | – | 9.0 | – | 106 | 37
SMILES | Neddyl block | procasp7 counter | HIF act | procasp3 activ | FXN GAA850 act | Calb FLC | GAA30 counter | FXN GAA850 conf
CCCCNC(=O)c1cc2nc(-c3ccccc3)cc(C(F)(F)F)n2n1 | · | – | – | – | – | – | · | ·
O=C(NCCC1=CCCCC1)c1c(O)nc2ccccn2c1=O | – | – | – | – | – | – | · | ·
CCCCCc1ccc(-c2nnc(N)s2)cc1 | – | – | – | – | 7.8 | ? | 78 | 21
O=C(NC(=S)NNC(=O)[C@H]1C[C@@H]1c1ccccc1)c1cccc(F)c1 | – | – | – | – | – | – | · | ·
C=C1CCN([C@@H](Cc2ccccc2)C(=O)Nc2ccc(OC)cc2)S(=O)(=O)c2ccccc21 | – | – | – | – | 12 | – | 29 | 13
COCCN(C(=O)COC(=O)c1oc2ccc(OC)cc2c1C)c1c(N)n(Cc2ccccc2)c(=O)[nH]c1=O | · | – | – | – | – | – | · | ·
CCNC(=O)C1(C)CCN(C(=O)c2cccc(C(F)(F)F)c2)C1 (stereo not drawn) | – | · | · | · | – | · | · | ·
O=C(Nc1nc2ccccc2[nH]1)C1CCCC1 | – | – | – | – | 10.1 | – | 85.8 | 26.4
COCCn1nnnc1CN(CCc1ccccc1)Cc1cc2ccc(C)cc2[nH]c1=O | – | – | – | – | – | · | · | ·
CCOC(=O)C1CCCN(C(=O)c2ccc3nc(-c4ccc(OC)c(OC)c4)c(-c4ccc(OC)c(OC)c4)nc3c2)C1 (stereo not drawn) | – | – | – | – | – | – | · | ·
COc1ccc(-c2cnn3c4c(c(C)nc23)CCN4C(C)C)cc1OC | – | – | – | – | 9.8 | – | 80 | 36
CC(=O)N1CC(=O)N=C1SCC(=O)Nc1nc(C)c(-c2ccccc2)s1 | – | – | – | – | 8.0 | – | 44 | 22
COC(=O)c1cc2ccccc2c([N+](=O)[O-])c1O | – | · | · | · | – | · | · | ·
Cc1noc(C)c1COc1ccccc1C(=O)NC(C)c1ccc(F)cc1 (stereo not drawn) | – | · | · | · | – | · | · | ·
CCOc1cccc(-c2c(C(=O)N/N=C/c3cccnc3)nnn2-c2nonc2N)c1 | – | – | – | – | – | – | · | ·
Clc1ccc(N=C2SCC3CCCCN23)cc1 (stereo not drawn) | – | – | – | – | 8.2 | – | 99 | 42

Screening data: PubChem, several laboratories
